In ChEMBL document CHEMBL5678806, “NMS-P937, an orally available, specific small-molecule polo-like kinase 1 inhibitor with antitumor activity in solid and hematologic malignancies” (Mol Cancer Ther, 2012):
Calls of active or inactive are those of the source. The rule behind the calls is not given here.

What was measured:
[1] = target: Cyclin-dependent kinase 1/cyclin B1 (Homo sapiens, UniProt P06493); assay: Inhibition of CDK1/CycB (unknown origin) in presence of [gamma-33P]ATP; type: protein-complex assay
Sequence of Cyclin-dependent kinase 1/cyclin B1 (P06493 whole entry): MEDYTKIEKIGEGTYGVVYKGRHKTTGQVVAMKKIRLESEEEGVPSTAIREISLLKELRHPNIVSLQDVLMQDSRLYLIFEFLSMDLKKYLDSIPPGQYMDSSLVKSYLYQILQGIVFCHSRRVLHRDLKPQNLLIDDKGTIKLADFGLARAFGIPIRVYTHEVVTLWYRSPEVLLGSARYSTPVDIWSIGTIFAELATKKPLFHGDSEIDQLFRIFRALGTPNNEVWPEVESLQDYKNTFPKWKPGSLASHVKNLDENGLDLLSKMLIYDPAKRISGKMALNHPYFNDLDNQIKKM
Sequence of Cyclin-dependent kinase 1/cyclin B1 (P14635 whole entry, further chain): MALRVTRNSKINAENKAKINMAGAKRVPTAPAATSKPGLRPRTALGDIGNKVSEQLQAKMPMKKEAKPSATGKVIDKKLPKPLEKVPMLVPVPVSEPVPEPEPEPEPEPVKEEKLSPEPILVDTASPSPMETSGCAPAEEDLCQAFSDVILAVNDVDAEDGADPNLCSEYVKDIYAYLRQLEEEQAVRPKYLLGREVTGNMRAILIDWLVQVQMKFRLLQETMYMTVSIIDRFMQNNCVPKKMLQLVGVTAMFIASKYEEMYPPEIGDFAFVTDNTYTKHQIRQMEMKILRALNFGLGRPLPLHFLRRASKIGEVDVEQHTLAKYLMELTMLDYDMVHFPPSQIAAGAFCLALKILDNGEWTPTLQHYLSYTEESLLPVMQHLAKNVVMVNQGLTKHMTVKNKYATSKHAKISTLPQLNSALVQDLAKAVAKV

[2] = Inhibition of SULU1 (unknown origin) in presence of [gamma-33P]ATP; design: species or system Homo sapiens
[3] = target: Tyrosine-protein kinase ZAP-70 (Homo sapiens, UniProt P43403); assay: Inhibition of ZAP70 (unknown origin) in presence of [gamma-33P]ATP
Sequence of Tyrosine-protein kinase ZAP-70 (P43403 whole entry, the tested form may be a part): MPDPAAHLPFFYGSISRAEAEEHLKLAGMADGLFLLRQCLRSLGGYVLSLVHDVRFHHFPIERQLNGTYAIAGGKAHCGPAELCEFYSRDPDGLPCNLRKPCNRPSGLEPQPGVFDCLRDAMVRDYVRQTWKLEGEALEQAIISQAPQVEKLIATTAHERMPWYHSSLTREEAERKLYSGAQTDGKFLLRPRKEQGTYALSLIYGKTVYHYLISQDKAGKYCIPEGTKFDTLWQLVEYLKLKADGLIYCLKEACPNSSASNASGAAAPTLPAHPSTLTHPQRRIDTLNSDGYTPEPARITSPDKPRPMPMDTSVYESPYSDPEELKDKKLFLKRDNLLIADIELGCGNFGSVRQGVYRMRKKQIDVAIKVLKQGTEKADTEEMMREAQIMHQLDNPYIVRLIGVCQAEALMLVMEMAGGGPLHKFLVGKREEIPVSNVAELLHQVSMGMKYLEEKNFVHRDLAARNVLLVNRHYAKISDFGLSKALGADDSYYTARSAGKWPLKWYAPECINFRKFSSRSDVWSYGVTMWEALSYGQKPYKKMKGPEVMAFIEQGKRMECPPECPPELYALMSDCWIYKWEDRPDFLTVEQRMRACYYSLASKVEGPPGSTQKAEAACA

[4] = target: Calcium/calmodulin-dependent protein kinase type II subunit gamma (Homo sapiens) (UniProt Q13555); assay: Inhibition of N-terminal 6His-tagged recombinant human CaMKIIgamma (1 to 330 residues) expressed in baculovirus infected Sf21 cells assessed as residual activity at 0.1 uM relative to control
Sequence of Calcium/calmodulin-dependent protein kinase type II subunit gamma (Homo sapiens) (Q13555 whole entry, the tested form may be a part): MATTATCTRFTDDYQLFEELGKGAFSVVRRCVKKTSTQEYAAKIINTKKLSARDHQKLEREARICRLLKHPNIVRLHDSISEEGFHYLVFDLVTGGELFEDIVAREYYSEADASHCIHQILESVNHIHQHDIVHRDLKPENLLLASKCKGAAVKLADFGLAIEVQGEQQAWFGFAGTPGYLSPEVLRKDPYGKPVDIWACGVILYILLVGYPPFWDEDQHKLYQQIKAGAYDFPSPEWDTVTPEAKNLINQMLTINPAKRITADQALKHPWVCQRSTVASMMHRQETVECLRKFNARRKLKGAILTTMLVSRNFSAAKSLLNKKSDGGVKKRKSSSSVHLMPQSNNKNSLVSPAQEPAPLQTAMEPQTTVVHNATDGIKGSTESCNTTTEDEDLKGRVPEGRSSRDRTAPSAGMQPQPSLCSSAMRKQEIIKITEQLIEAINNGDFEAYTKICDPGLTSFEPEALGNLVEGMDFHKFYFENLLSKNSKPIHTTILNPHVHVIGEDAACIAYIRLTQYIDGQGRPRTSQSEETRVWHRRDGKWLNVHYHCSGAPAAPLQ

[5] = target: Serine/threonine-protein kinase 17A (Homo sapiens) (UniProt Q9UEE5); assay: Inhibition of N-terminal 6His-tagged recombinant full-length human DRAK1 expressed in baculovirus infected Sf21 cells assessed as residual activity at 0.1 uM relative to control
Sequence of Serine/threonine-protein kinase 17A (Homo sapiens) (Q9UEE5 whole entry): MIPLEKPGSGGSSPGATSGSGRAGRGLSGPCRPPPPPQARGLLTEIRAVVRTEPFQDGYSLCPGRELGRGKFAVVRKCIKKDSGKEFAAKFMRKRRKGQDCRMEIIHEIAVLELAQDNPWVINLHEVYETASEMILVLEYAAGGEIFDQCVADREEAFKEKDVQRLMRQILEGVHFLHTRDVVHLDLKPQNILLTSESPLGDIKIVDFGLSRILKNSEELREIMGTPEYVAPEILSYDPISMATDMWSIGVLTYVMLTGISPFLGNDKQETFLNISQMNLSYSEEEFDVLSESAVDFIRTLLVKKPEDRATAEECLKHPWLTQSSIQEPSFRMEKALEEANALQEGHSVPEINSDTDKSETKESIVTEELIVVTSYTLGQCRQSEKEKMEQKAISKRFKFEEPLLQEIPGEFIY

[6] = target: Dual specificity mitogen-activated protein kinase kinase 1 (Homo sapiens) (UniProt Q02750); assay: Inhibition of N-terminal GST and C-terminal His6-tagged recombinant full-length human MEK1 expressed in E. coli assessed as residual activity at 0.1 uM relative to control
Sequence of Dual specificity mitogen-activated protein kinase kinase 1 (Homo sapiens) (Q02750 whole entry): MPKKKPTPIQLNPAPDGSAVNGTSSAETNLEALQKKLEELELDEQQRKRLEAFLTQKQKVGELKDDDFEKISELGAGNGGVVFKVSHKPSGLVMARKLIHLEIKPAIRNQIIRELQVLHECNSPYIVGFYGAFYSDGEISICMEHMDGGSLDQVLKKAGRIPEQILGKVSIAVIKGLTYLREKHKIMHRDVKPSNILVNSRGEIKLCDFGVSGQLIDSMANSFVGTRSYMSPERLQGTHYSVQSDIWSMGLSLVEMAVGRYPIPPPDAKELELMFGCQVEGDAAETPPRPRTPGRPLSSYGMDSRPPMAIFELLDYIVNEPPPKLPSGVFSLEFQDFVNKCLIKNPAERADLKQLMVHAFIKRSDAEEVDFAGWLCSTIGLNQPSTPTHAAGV

[7] = target: SRSF protein kinase 3 (Homo sapiens) (UniProt Q9UPE1); assay: Inhibition of N-terminal 6His-tagged recombinant human full-length MSSK1 expressed in baculovirus infected Sf21 cells assessed as residual activity at 0.1 uM relative to control
Sequence of SRSF protein kinase 3 (Homo sapiens) (Q9UPE1 whole entry): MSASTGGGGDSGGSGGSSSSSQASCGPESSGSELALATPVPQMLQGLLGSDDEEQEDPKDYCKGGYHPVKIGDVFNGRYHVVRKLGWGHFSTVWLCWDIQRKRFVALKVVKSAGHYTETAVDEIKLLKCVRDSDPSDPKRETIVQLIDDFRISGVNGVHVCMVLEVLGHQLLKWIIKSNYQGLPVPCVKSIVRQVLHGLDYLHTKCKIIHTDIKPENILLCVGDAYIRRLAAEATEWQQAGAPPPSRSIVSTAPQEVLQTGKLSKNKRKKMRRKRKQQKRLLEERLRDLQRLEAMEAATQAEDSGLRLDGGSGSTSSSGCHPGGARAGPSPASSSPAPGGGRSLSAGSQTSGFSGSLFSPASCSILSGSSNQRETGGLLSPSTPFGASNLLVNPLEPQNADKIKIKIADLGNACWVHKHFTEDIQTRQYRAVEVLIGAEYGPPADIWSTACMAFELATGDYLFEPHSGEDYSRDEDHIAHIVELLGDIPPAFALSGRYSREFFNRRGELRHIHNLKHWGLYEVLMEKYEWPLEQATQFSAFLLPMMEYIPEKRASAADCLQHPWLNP

[8] = target: cAMP-dependent protein kinase (PKA) (Homo sapiens) (UniProt P22694+P17612+P22612); assay: Inhibition of recombinant human full-length PKA expressed in E.coli BL21 (DE3) pLysS cells assessed as residual activity at 0.1 uM relative to control
[9] = target: BDNF/NT-3 growth factors receptor (Homo sapiens) (UniProt Q16620); assay: Inhibition of N-terminal His6 tagged recombinant human TrkB (455 to end residues) expressed in baculovirus infected Sf21 cells assessed as residual activity at 0.1 uM relative to control
Sequence of BDNF/NT-3 growth factors receptor (Homo sapiens) (Q16620 32-822 limits assumed): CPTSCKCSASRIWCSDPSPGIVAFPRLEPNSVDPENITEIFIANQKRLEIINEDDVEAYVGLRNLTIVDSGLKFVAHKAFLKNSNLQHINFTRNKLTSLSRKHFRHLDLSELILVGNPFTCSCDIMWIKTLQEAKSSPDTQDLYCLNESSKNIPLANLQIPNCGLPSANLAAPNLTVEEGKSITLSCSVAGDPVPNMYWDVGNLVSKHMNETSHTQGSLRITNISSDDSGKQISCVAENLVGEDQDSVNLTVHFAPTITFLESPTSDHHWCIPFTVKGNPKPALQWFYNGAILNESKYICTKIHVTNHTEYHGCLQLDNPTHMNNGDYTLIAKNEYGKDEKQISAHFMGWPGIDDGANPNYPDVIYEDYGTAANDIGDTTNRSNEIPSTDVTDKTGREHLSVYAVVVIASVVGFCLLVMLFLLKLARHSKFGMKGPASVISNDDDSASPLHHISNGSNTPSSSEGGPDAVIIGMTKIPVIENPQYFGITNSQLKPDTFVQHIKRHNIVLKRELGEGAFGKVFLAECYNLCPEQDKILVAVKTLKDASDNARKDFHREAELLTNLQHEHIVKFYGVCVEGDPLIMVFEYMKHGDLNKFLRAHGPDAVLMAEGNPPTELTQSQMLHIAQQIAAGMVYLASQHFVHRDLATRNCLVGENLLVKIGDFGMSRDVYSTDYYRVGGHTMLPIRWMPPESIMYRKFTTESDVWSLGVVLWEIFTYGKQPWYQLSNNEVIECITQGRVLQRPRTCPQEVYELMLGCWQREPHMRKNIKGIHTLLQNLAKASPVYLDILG

[10] = target: Tyrosine-protein kinase Lyn (Mus musculus) (UniProt P25911); assay: Inhibition of N-terminal his6-tagged recombinant full-length mouse Lyn expressed in baculovirus infected Sf21 cells assessed as residual activity at 1 uM relative to control
Sequence of Tyrosine-protein kinase Lyn (Mus musculus) (P25911 whole entry): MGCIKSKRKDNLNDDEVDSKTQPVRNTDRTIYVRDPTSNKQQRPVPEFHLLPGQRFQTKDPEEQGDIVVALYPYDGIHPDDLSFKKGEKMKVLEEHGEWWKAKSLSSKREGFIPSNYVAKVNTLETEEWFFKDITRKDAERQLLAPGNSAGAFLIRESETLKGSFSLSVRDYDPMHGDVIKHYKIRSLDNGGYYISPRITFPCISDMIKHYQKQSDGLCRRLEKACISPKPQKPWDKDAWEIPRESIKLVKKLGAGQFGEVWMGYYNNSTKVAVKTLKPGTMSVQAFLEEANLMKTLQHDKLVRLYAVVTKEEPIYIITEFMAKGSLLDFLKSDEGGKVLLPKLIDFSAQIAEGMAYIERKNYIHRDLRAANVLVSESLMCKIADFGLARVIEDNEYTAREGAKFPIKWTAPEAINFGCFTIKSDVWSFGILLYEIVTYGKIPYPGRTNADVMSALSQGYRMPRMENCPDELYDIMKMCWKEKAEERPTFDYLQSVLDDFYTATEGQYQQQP

SH-SY5Y = assay: Antiproliferative activity against human SH-SY5Y cells assessed as inhibition of cell growth incubated for 72 hrs by cell-titer glo assay; type: functional, cell-based
MDA-MB-468 = assay: Antiproliferative activity against human MDA-MB-468 cells assessed as inhibition of cell growth incubated for 72 hrs by cell-titer glo assay; type: functional, cell-based; settings: MDA-MB-468, 72 h
Method in brief: (§1)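 Cells seeded at 10,000–30,000/cm² (adherent) or 100,000/mL (nonadherent) in medium with 10% fetal calf serum; after 24 h, treated in duplicate with serial dilutions for 72 h. Viable cell number read by CellTiter-Glo luminescence; IC50 from sigmoidal fit; at least two independent experiments.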

CAMA-1 = assay: Antiproliferative activity against human CAMA-1 cells assessed as inhibition of cell growth incubated for 72 hrs by cell-titer glo assay; type: functional, cell-based; settings: CAMA-1, 72 h
Method in brief: (§2)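 Cells seeded 10,000–30,000/cm² (adherent) or 100,000/mL (suspension) in medium with 10% fetal calf serum; after 24 h treated in duplicate with serial dilutions for 72 h. Viable cells read by CellTiter-Glo luminescence; IC50 from sigmoidal fit; at least two independent experiments.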

BT-474 = assay: Antiproliferative activity against human BT-474 cells assessed as inhibition of cell growth incubated for 72 hrs by cell-titer glo assay; type: functional, cell-based; settings: BT-474, 72 h; method in brief: as §2
SW480 = assay: Antiproliferative activity against human SW480 cells assessed as inhibition of cell growth incubated for 72 hrs by cell-titer glo assay; type: functional, cell-based; settings: SW480, 72 h
A498 = assay: Antiproliferative activity against human A498 cells assessed as inhibition of cell growth incubated for 72 hrs by cell-titer glo assay; type: functional, cell-based; settings: A498, 72 h; method in brief: as §2
Calu-3 = assay: Antiproliferative activity against human Calu-3 cells assessed as inhibition of cell growth incubated for 72 hrs by cell-titer glo assay; type: functional, cell-based; settings: Calu-3, 72 h; method in brief: as §2
RPMI-8226 = assay: Antiproliferative activity against human RPMI-8226 cells assessed as inhibition of cell growth incubated for 72 hrs by cell-titer glo assay; type: functional, cell-based; settings: RPMI-8226, 72 h
Method in brief: (§3)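 Cells from ATCC or ECACC, kept in supplier-recommended medium with 1% penicillin-streptomycin at 37°C, 5% CO₂. Seeded at 10,000–30,000/cm² (adherent) or 100,000/mL (nonadherent) in medium with 10% fetal calf serum. Dosed after 24 h in duplicate with serial dilutions. Viable cells read by CellTiter-Glo 72 h later. IC50 from sigmoidal fit. At least two independent experiments.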

SK-OV-3 = assay: Antiproliferative activity against human SK-OV-3 cells assessed as inhibition of cell growth incubated for 72 hrs by cell-titer glo assay; type: functional, cell-based; settings: SK-OV-3, 72 h
PC-3 = assay: Antiproliferative activity against human PC-3 cells assessed as inhibition of cell growth incubated for 72 hrs by cell-titer glo assay; type: functional, cell-based; settings: PC-3, 72 h; method in brief: as §3
CAPAN-1 = assay: Antiproliferative activity against human CAPAN-1 cells assessed as inhibition of cell growth incubated for 72 hrs by cell-titer glo assay; type: functional, cell-based; settings: CAPAN-1, 72 h; method in brief: as §2
UACC-62 = assay: Antiproliferative activity against human UACC-62 cells assessed as inhibition of cell growth incubated for 72 hrs by cell-titer glo assay; type: functional, cell-based; settings: UACC-62, 72 h
[11] = Antiproliferative activity against human M-07e cells assessed as inhibition of cell growth incubated for 72 hrs by cell-titer glo assay; type: functional, cell-based; method in brief: as §1
HL-60 = assay: Antiproliferative activity against human HL-60 cells assessed as inhibition of cell growth incubated for 72 hrs by cell-titer glo assay; type: functional, cell-based; settings: HL-60, 72 h; method in brief: as §1
697 = assay: Antiproliferative activity against human 697 cells assessed as inhibition of cell growth incubated for 72 hrs by cell-titer glo assay; type: functional, cell-based; settings: Homo sapiens, 697, 72 h; method in brief: as §2
SU-DHL-6 = assay: Antiproliferative activity against human SU-DHL-6 cells assessed as inhibition of cell growth incubated for 72 hrs by cell-titer glo assay; type: functional, cell-based; settings: SU-DHL-6, 72 h
LP-1 = assay: Antiproliferative activity against human LP-1 cells assessed as inhibition of cell growth incubated for 72 hrs by cell-titer glo assay; type: functional, cell-based; settings: LP-1, 72 h; method in brief: as §1
HT-29 = assay: Antiproliferative activity against human HT-29 cells assessed as inhibition of colony formation at <= 8 nmol/L incubated for 72 hrs and measured after 18 days by crystal violet staining based analysis; type: functional, cell-based
Method in brief: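 HT29 colon adenocarcinoma cells exposed to a range of concentrations for 72 h, then compound removed and cells replated and grown 18 days in compound-free medium; colony formation scored.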

HCT-116 = assay: Antitumor activity against human HCT-116 cells xenografted in nu/nu mouse assessed as tumor growth inhibition at 45 mg/kg, iv administered for 3 days relative to control; type: functional; settings: HCT-116, 72 h, time 3 day, read-out: TGI

## CN1CCN(c2ccc(OC(F)(F)F)c(Nc3ncc4c(n3)-c3c(c(C(N)=O)nn3CCO)CC4)c2)CC1 [ONVANSERTIB]
[1]
  IC50: > 10 µM
[2]
  IC50: > 10 µM
[3]
  IC50: > 10 µM
[4]
  Activity: 123%
[5]
  Activity: 58%
[6]
  Activity: 113%
[7]
  Activity: 87%
[8]
  Activity: 141%
[9]
  Activity: 145%
[10]
  Activity: 129%
SH-SY5Y
  IC50: 30 nM
MDA-MB-468
  IC50: 83 nM
CAMA-1
  IC50: 350 nM
BT-474
  IC50: 156 nM
SW480
  IC50: 618 nM
A498
  IC50: 1070 nM
Calu-3
  IC50: 629 nM
RPMI-8226
  IC50: 128 nM
SK-OV-3
  IC50: 191 nM
PC-3
  IC50: 152 nM
CAPAN-1
  IC50: 237 nM
UACC-62
  IC50: 103 nM
[11]
  IC50: 66 nM
HL-60
  IC50: 73 nM
697
  IC50: 26 nM
SU-DHL-6
  IC50: 50 nM
LP-1
  IC50: 59 nM
HT-29
  Activity: Active
HCT-116
  inhibition in vivo at 45 mg/kg: 83%
